pIC50: −log10 of the molar value.
Legend:
[1] = system: Plasmodium falciparum; assay: Antimalarial activity against chloroquine-sensitive Plasmodium falciparum 3D7 after 48 to 72 hrs by SYBR green-1 assay; format: functional, organism-based
Method in brief: (§1)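 P. falciparum culture tested in vitro on the CQ-sensitive 3D7 or CQ-resistant W2 clone. Each experiment was run twice, with wells in triplicate. IC50 in nM is the mean of at least two experiments.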

[2] = system: Plasmodium falciparum; assay: Resistant index, ratio of IC50 for chloroquine-resistant Plasmodium falciparum W2 to IC50 for chloroquine-sensitive Plasmodium falciparum 3D7; format: functional
[3] = system: HUVEC; assay: Cytotoxicity against HUVEC at 0.01 to 50 umol/L after 24 hrs by Tryptan Blue assay; format: cell-based; details: human
Method in brief: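 Human umbilical vein endothelial cells (HUVEC) were exposed to final concentrations from 0.01 up to 50 μM. Cytotoxicity was reported as an IC50 or as a minimum cytotoxic value extrapolated from the tested range.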

[4] = system: Plasmodium falciparum; assay: Antimalarial activity against chloroquine-resistant Plasmodium falciparum W2 after 48 to 72 hrs by SYBR green-1 assay; format: functional, organism-based; method in brief: as §1
[5] = system: HUVEC; assay: Cytotoxicity against HUVEC up to 100 uM after 24 hrs by Tryptan Blue assay; format: cell-based; details: human

Structure (SMILES)	pIC50 [1]	Ratio IC50 [2]	Activity [3]	pIC50 [4]	Activity [5]
COc1ccc(SCC2(O)C=C(CC(F)(F)F)C(=O)N2CCNc2ccnc3cc(Cl)ccc23)cc1 (centres undefined)	7.00	1.71	Non-toxic	6.76	–
O=C1C(CC(F)(F)F)=CC(O)(CSc2ccccc2)N1CCNc1ccnc2cc(Cl)ccc12 (centres undefined)	6.97	1.56	Non-toxic	6.78	–
O=C1C(CC(F)(F)F)=CC(O)(CSc2cccc[n+]2[O-])N1CCNc1ccnc2cc(Cl)ccc12 (centres undefined)	6.62	1.13	Non-toxic	6.56	–
CN(CCNc1ccnc2cc(Cl)ccc12)CCN1C(=O)C(CC(F)(F)F)=CC1(O)CSc1ccc(Cl)cc1 (centres undefined)	7.26	–	–	7.24	Non-toxic
O=C1C(CC(F)(F)F)=CC(O)(CSc2ccccn2)N1CCNc1ccnc2cc(Cl)ccc12 (centres undefined)	6.75	1.22	Non-toxic	6.66	–
O=C1C(CC(F)(F)F)=CC(O)(CSc2ccc(F)cc2)N1CCNc1ccnc2cc(Cl)ccc12 (centres undefined)	6.52	2.49	Non-toxic	6.12	–
CN(CCNc1ccnc2cc(Cl)ccc12)CCN1C(=O)C(CC(F)(F)F)=CC1(O)CSc1ccccc1 (centres undefined)	7.33	–	–	7.26	Non-toxic
O=C1C(CC(F)(F)F)=CC(O)(CSc2ncccn2)N1CCNc1ccnc2cc(Cl)ccc12 (centres undefined)	6.56	1.65	Non-toxic	6.34	–
Cn1cnnc1SCC1(O)C=C(CC(F)(F)F)C(=O)N1CCNc1ccnc2cc(Cl)ccc12 (centres undefined)	6.30	>3.2	–	< 5.80	–
O=C1C(CC(F)(F)F)=CC(O)(CSc2ccncc2)N1CCNc1ccnc2cc(Cl)ccc12 (centres undefined)	7.05	7.48	–	6.18	–
CN(CCNc1ccnc2cc(Cl)ccc12)CCN1C(=O)C(CC(F)(F)F)=CC1(O)CSc1ccc(Br)cc1 (centres undefined)	7.35	–	–	7.38	Non-toxic

Reference: ChEMBL document CHEMBL2440053, “New route to the 5-((arylthio- and heteroarylthio)methylene)-3-(2,2,2-trifluoroethyl)-furan-2(5H)-ones--key intermediates in the synthesis of 4-aminoquinoline γ-lactams as potent antimalarial compounds” (Bioorg Med Chem Lett, 2013)
